Experiment [1] is described as follows: (§1) Partition ratio was determined by quantitating amount of compound consumed after complete inactivation of a known amount of dopamine beta-hydroxylase. The method in brief: (§2)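 Bovine DβH (15-20 μg) was fully inactivated at 25 °C with inhibitor in 125 mM Mes/125 mM NaOAc, pH 5.5, with 0.5 mg/mL catalase and 12 mM ascorbate. Inhibitor consumed was quantified by C18 HPLC (water-acetonitrile) with UV detection at each inhibitor's maximum. Controls without enzyme were run. Partition ratio is turnover/inactivation.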

Experiment [2] in a line: Ratio of inactivation constant (Kinact) and inhibitory constant (Ki). The essentials:
(§3)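 Purified bovine DβH (20-40 μg) was preincubated at 25 °C with varied inhibitor in 100 mM Mes/100 mM NaOAc, pH 5.0, with 0-3% DMF, 0.5 mg/mL catalase and 12 mM ascorbate. Timed aliquots went into assay mix at 37 °C, pH 5.5, with 30 mM tyramine and 12 mM ascorbate, and O2 uptake was read. Apparent kinact came from ln(activity) versus time; 1/kinact versus 1/[I] replots gave kinact and Ki.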

Experiment [3] addresses T1, Dopamine beta-hydroxylase (Bos taurus) (UniProt P15101).
T1 sequence (whole entry): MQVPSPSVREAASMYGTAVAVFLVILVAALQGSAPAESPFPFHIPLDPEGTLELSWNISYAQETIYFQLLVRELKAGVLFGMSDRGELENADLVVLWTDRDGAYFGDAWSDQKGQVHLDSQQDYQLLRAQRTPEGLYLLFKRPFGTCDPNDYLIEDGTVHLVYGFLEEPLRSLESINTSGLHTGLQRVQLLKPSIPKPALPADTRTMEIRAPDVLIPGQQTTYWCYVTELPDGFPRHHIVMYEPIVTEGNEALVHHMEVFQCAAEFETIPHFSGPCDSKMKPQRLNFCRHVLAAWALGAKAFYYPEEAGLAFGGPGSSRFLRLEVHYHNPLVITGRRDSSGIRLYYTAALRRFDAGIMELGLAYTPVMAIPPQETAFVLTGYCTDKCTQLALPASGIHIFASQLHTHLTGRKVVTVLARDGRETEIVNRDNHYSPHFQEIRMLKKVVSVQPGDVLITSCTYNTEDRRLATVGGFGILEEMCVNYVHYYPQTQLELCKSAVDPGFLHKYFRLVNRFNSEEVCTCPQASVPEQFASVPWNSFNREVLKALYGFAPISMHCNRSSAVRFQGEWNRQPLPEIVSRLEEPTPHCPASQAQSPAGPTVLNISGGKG
Nature of the experiment: Inactivation constant of compound was determined by using bovine dopamine beta-hydroxylase. The method in brief: as §3

In experiment [4] the target is T2, Dopamine beta-hydroxylase (Bos taurus, UniProt P15101).
T2 sequence (P15101 whole entry): T1 sequence (whole entry)
The experiment is described as follows: Compound was evaluated for the ability to bind to dopamine beta-hydroxylase of bovine. The method in brief: as §3

For experiment [5], the target named is T1, Dopamine beta-hydroxylase (Bos taurus). The description is as §1. The essentials: as §2

The results in this text go back to ChEMBL document CHEMBL1124436, “Benzofurans as mechanism-based inhibitors of dopamine beta-hydroxylase” (J Med Chem, 1989).

As for `Oc1ccc2ccoc2c1`, the Partition ratio in experiment [1] worked out at 27. In experiment [2], the Ratio worked out at 5750. Moreover, the K inact in experiment [3] was 0.23 min⁻¹. Besides, in experiment [4], the Ki is 40 µM.

`NCC=C1SCCS1`: the Ratio in experiment [2] is 30000. This molecule also displayed a K inact in experiment [3] of 0.15 min⁻¹. The same molecule showed an inhibition constant (Ki) in experiment [4] of 5 µM.

For `C/C=C/c1ccc(O)cc1`, the Partition ratio in experiment [5] was determined as 680. The molecule also had a Ki in experiment [4] above 20000 µM.

With `C=Cc1ccc(O)cc1` [4-VINYLPHENOL], in experiment [1], the Partition ratio came to 730. In experiment [3], this molecule had a K inact of 0.025 min⁻¹. Moreover, affinity in experiment [4] was put at a Ki of 700 µM.

Consider `Oc1ccc2occc2c1`, for which the Partition ratio in experiment [1] amounted to 8. The K inact in experiment [3] is 0.23 min⁻¹. Besides, the inhibitory constant (Ki) in experiment [4] was determined as 1900 µM.

For the molecule `Oc1cccc2ccoc12`, the Partition ratio in experiment [1] came to 35. The K inact in experiment [3] was found to be 0.25 min⁻¹. Besides, the Ki in experiment [4] is 3200 µM.

As to `C#CC(CN)c1ccc(O)cc1` (stereo not given), in experiment [2], the Ratio was 3230.

Regarding `C=C(CN)c1ccc(O)cc1`, the Ratio in experiment [2] was 1560.
